Test results taken from ChEMBL document CHEMBL5058577, “EUbOPEN Chemogenomics Library 2 (Multiplex)” (2022).

Tested on: HEK-293T
Assay: Multiplex assay against HEK293T
Format: toxicity, cell-based
Settings: human
In short: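 At seeding, live cells were stained with Hoechst33342, BioTracker Green Microtubule Cytoskeleton Dye, MitoTracker Red and Annexin V Alexa Fluor 680. After compound addition they were imaged on a CQ1 microscope at 37°C and 5% CO2, and CellPathfinder machine-learning gating sorted them into Hoechst high-intensity objects or normal cells, with normal cells further split into healthy, pyknosed or fragmented nuclei and pyknosed cells into mitotic or apoptotic. Tubulin, mitochondrial-mass and membrane-permeability phenotypes are given as per cents of cells with healthy nuclei.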

[1] = 12 h, 1 µM, compound concentration 1 uM, replicate 1
[2] = 12 h, 1 µM, compound concentration 1 uM, replicate 2
[3] = 12 h, 10 µM, compound concentration 10 uM, replicate 1
[4] = 12 h, 10 µM, compound concentration 10 uM, replicate 2
[5] = 24 h, 1 µM, compound concentration 1 uM, replicate 1
[6] = 24 h, 1 µM, compound concentration 1 uM, replicate 2
[7] = 24 h, 10 µM, compound concentration 10 uM, replicate 1
[8] = 24 h, 10 µM, compound concentration 10 uM, replicate 2
[9] = 48 h, 1 µM, compound concentration 1 uM, replicate 1
[10] = 48 h, 1 µM, compound concentration 1 uM, replicate 2
[11] = 48 h, 10 µM, compound concentration 10 uM, replicate 1
[12] = 48 h, 10 µM, compound concentration 10 uM, replicate 2

SMILES: CN(C)C(=O)Cn1cc(-c2ccc(-c3nnc4ccccn34)cc2)cn1
- Population Apoptotic (%) [1]: 31%
- Population Fragmented Nuclei (%) [1]: 7%
- Population Healthy Nuclei (%) [1]: 80%
- Population Hoechst High Intensity Objects (%) [1]: 9%
- Population Membrane Permeable-Phenotype (%) [1]: 0%
- Population Mitochondria Different-Phenotype (%) [1]: 40%
- Population Mitotic Cells (%) [1]: 68%
- Population Normal (%) [1]: 90%
- Population Pyknosed Nuclei (%) [1]: 11%
- Population Tubulin-Different-Phenotype (%) [1]: 32%
- Total Cell Count [1]: 432
- Population Apoptotic (%) [2]: 43%
- Population Healthy Nuclei (%) [2]: 79%
- Population Hoechst High Intensity Objects (%) [2]: 10%
- Population Mitochondria Different-Phenotype (%) [2]: 59%
- Population Mitotic Cells (%) [2]: 56%
- Population Normal (%) [2]: 89%
- Population Pyknosed Nuclei (%) [2]: 12%
- Population Tubulin-Different-Phenotype (%) [2]: 27%
- Total Cell Count [2]: 337
- Population Apoptotic (%) [3]: 32%
- Population Fragmented Nuclei (%) [3]: 9%
- Population Healthy Nuclei (%) [3]: 76%
- Population Hoechst High Intensity Objects (%) [3]: 7%
- Population Membrane Permeable-Phenotype (%) [3]: 0%
- Population Mitochondria Different-Phenotype (%) [3]: 61%
- Population Mitotic Cells (%) [3]: 67%
- Population Normal (%) [3]: 92%
- Population Pyknosed Nuclei (%) [3]: 14%
- Population Tubulin-Different-Phenotype (%) [3]: 42%
- Total Cell Count [3]: 427
- Population Apoptotic (%) [4]: 51%
- Population Fragmented Nuclei (%) [4]: 7%
- Population Healthy Nuclei (%) [4]: 80%
- Population Hoechst High Intensity Objects (%) [4]: 8%
- Population Mitochondria Different-Phenotype (%) [4]: 55%
- Population Mitotic Cells (%) [4]: 48%
- Population Normal (%) [4]: 91%
- Population Pyknosed Nuclei (%) [4]: 12%
- Population Tubulin-Different-Phenotype (%) [4]: 18%
- Total Cell Count [4]: 356
- Population Apoptotic (%) [5]: 27%
- Population Fragmented Nuclei (%) [5]: 10%
- Population Healthy Nuclei (%) [5]: 77%
- Population Hoechst High Intensity Objects (%) [5]: 6%
- Population Membrane Permeable-Phenotype (%) [5]: 0%
- Population Mitochondria Different-Phenotype (%) [5]: 28%
- Population Mitotic Cells (%) [5]: 72%
- Population Normal (%) [5]: 93%
- Population Pyknosed Nuclei (%) [5]: 12%
- Population Tubulin-Different-Phenotype (%) [5]: 22%
- Total Cell Count [5]: 595
- Population Apoptotic (%) [6]: 46%
- Population Fragmented Nuclei (%) [6]: 9%
- Population Healthy Nuclei (%) [6]: 82%
- Population Hoechst High Intensity Objects (%) [6]: 7%
- Population Mitochondria Different-Phenotype (%) [6]: 44%
- Population Mitotic Cells (%) [6]: 53%
- Population Normal (%) [6]: 92%
- Population Pyknosed Nuclei (%) [6]: 7%
- Population Tubulin-Different-Phenotype (%) [6]: 18%
- Total Cell Count [6]: 447
- Population Apoptotic (%) [7]: 35%
- Population Fragmented Nuclei (%) [7]: 7%
- Population Healthy Nuclei (%) [7]: 78%
- Population Hoechst High Intensity Objects (%) [7]: 4%
- Population Membrane Permeable-Phenotype (%) [7]: 0%
- Population Mitochondria Different-Phenotype (%) [7]: 44%
- Population Mitotic Cells (%) [7]: 64%
- Population Normal (%) [7]: 95%
- Population Pyknosed Nuclei (%) [7]: 13%
- Population Tubulin-Different-Phenotype (%) [7]: 27%
- Total Cell Count [7]: 506
- Population Apoptotic (%) [8]: 61%
- Population Fragmented Nuclei (%) [8]: 13%
- Population Healthy Nuclei (%) [8]: 79%
- Population Hoechst High Intensity Objects (%) [8]: 7%
- Population Mitochondria Different-Phenotype (%) [8]: 39%
- Population Mitotic Cells (%) [8]: 38%
- Population Normal (%) [8]: 92%
- Population Pyknosed Nuclei (%) [8]: 7%
- Population Tubulin-Different-Phenotype (%) [8]: 11%
- Total Cell Count [8]: 425
- Population Apoptotic (%) [9]: 18%
- Population Fragmented Nuclei (%) [9]: 11%
- Population Healthy Nuclei (%) [9]: 81%
- Population Hoechst High Intensity Objects (%) [9]: 3%
- Population Membrane Permeable-Phenotype (%) [9]: 0%
- Population Mitochondria Different-Phenotype (%) [9]: 20%
- Population Mitotic Cells (%) [9]: 81%
- Population Normal (%) [9]: 96%
- Population Pyknosed Nuclei (%) [9]: 6%
- Population Tubulin-Different-Phenotype (%) [9]: 13%
- Total Cell Count [9]: 946
- Population Apoptotic (%) [10]: 32%
- Population Healthy Nuclei (%) [10]: 80%
- Population Hoechst High Intensity Objects (%) [10]: 4%
- Population Mitochondria Different-Phenotype (%) [10]: 22%
- Population Mitotic Cells (%) [10]: 67%
- Population Normal (%) [10]: 95%
- Population Pyknosed Nuclei (%) [10]: 7%
- Population Tubulin-Different-Phenotype (%) [10]: 12%
- Total Cell Count [10]: 572
- Population Apoptotic (%) [11]: 30%
- Population Fragmented Nuclei (%) [11]: 18%
- Population Healthy Nuclei (%) [11]: 74%
- Population Hoechst High Intensity Objects (%) [11]: 5%
- Population Membrane Permeable-Phenotype (%) [11]: 0%
- Population Mitochondria Different-Phenotype (%) [11]: 24%
- Population Mitotic Cells (%) [11]: 69%
- Population Normal (%) [11]: 94%
- Population Pyknosed Nuclei (%) [11]: 6%
- Population Tubulin-Different-Phenotype (%) [11]: 14%
- Total Cell Count [11]: 753
- Population Apoptotic (%) [12]: 37%
- Population Fragmented Nuclei (%) [12]: 14%
- Population Healthy Nuclei (%) [12]: 79%
- Population Hoechst High Intensity Objects (%) [12]: 2%
- Population Mitochondria Different-Phenotype (%) [12]: 27%
- Population Mitotic Cells (%) [12]: 62%
- Population Normal (%) [12]: 97%
- Population Pyknosed Nuclei (%) [12]: 5%
- Population Tubulin-Different-Phenotype (%) [12]: 12%
- Total Cell Count [12]: 616
